Screens from PubChem.
Most compounds without a hit are left out; they make up all but 2.4% or so of the library.
NR2E3 ag-1 – agonists of human NR2E3 nuclear receptor. Q9Y5X4. 360,000 tested, 0.35% active. AID 602229. inhibition of corepressor binding, % at 3.98 µM. CHO-S Gal4-NCOR/VP16-NR2E3 two-hybrid, luciferase;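 active = inhibition above the mean of all tested compounds plus 3 SD, cut at about 70% in these data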;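 also: higher means lower luciferase signal from less NR2E3 corepressor binding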
Target sequence (Q9Y5X4 whole entry, looked up, the tested form may be a part): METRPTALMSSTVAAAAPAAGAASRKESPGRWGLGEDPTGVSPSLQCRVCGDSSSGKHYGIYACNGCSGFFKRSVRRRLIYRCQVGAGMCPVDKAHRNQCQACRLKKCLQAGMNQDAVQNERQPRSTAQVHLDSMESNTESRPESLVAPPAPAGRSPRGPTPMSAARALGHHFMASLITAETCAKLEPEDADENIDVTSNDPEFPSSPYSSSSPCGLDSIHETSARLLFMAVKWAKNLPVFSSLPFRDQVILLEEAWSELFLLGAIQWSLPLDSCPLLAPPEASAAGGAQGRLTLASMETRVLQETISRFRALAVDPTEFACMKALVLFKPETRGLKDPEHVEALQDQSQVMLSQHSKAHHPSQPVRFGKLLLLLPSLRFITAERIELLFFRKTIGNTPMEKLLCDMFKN
aDG glyco act – alpha-DG glycosylation activation | Pro5-aDG cells, alpha-DG glycosylation AlphaScreen (IIH6); 0% Pro5, 100% B10-LARGE cell signal | activation, % at 10 µM | 360,000 tested, 0.22% active | AID 624168;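 active = activation of at least 8% versus controls, or a plate z-score of at least 8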;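 also: Pro5 are CHO cells carrying HIG-tagged alpha-DG that lacks glycosylation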
NR2E3 ag-2 – agonists of human nuclear receptor NR2E3; Q9Y5X4; GST-NR2E3/biotin-RetCOR TR-FRET, 1536-well; 320,000 tested, 0.12% active; inhibition of corepressor binding, % at 4.78 µM;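 active = percent inhibition above the cutoff of mean plus 3 SD of all tested compounds, set per screening campaign, cut at about 20% in these data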
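Format: 1536-well format; test system: GST-NR2E3 and biotin-RetCOR proteins; read-out basis: percent inhibition of TR-FRET ratio; timing: 5 h incubation at 4 °C; detection: time-resolved FRET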
MPTP inh – blocks calcium-induced mitochondrial swelling; inhibition, % at 10 µM; 360,000 tested, 1.4% active; AID 602449; isolated mouse mitochondria, Ca2+ swelling absorbance, 30 min;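 active = inhibition of 50% or more, scaled per plate between neutral and stimulator controls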
697 NFkB inh – inhibitors of the PMA/ionomycin-induced NF-kB reporter in 697 B cells. 330,000 tested, 0.33% active. 697 B-cell NF-kB luciferase reporter, 16 h. inhibition, % at 4 µM; in the data active = inhibition above about 35%
Jurkat NFkB inh – inhibitors of the PMA/ionomycin-induced NF-kB reporter in Jurkat cells; PMA/ionomycin-induced NF-kB luciferase reporter, luminescence; inhibition, % at 4 µM; 330,000 tested, 0.53% active; AID 435003; in the data active = inhibition above about 50%
MPTP counter – Rhodamine 123 counter-screen of mitochondrial pore hits | shares compounds with MPTP inh | isolated mitochondria, membrane potential, Rhodamine 123 fluorescence | inhibition, % at 10 µM | 5,000 tested, 78% active | AID 624504; in the data active = inhibition above about 22%
MPTP abs DR – MPTP inhibition, dose response swelling confirmation. shares compounds with MPTP inh. isolated mitochondria swelling, absorbance. AID 651561. 780 tested, 58% active. IC50, µM; in the data active = IC50 below about 20 µM
MPTP counter DR – MPTP inhibitor counter-screen activity, dose response | shares compounds with MPTP inh | isolated mitochondria counterscreen, fluorescence read-out | IC50, µM | 780 tested, 49% active | AID 651564; in the data active = IC50 below about 80 µM
Each line names hits and unclear results; the compound was inactive in the other large screens (follow-up assays come after a bar, where shown).

NC(=O)C1CCCN(C(=O)CCC(=O)c2cccs2)C1 (stereo unspecified)	none (no result: NR2E3 ag-2)
CC(C)(C)c1ccc(C(=O)NC(=O)COC(=O)CCS(=O)(=O)c2ccccc2)cc1	none
Cc1ccc(C(C)C)c(OCC(=O)Nc2ccc3c(c2)nc(CCN2CCCCC2)n3C)c1	MPTP inh 73 | MPTP counter inactive | MPTP abs DR 6.1 | MPTP counter DR 75
COc1ccc(C(C)NC(=S)NCc2ccc(F)cc2)cc1OC (stereo unspecified)	none
C=CC(C)(C)c1c(O)c(CC=C(C)C)c(O)c2c(=O)c3ccc(O)c(O)c3oc12	MPTP inh 85 | MPTP counter 40
CN1CCN(c2ccc(CNS(=O)(=O)Cc3cccc(C(F)(F)F)c3)cc2)CC1	MPTP inh 84 | MPTP counter 86
CCOC(=O)c1ccc(-n2[nH]c(-c3ccccc3)cc2=O)cc1	MPTP inh 88 | MPTP counter 79
Cc1nc2ccc(F)cc2cc1C(=O)Nc1ccc(Cl)c(Cl)c1	MPTP inh 93 (no result: 697 NFkB inh, Jurkat NFkB inh) | MPTP counter 82
Cc1cc2c(cc1S(=O)(=O)CCC(=O)NC1CCC(C)CC1)OCC(=O)N2 (stereo unspecified)	none
CS(=O)(=O)C1=NSC2=NC(=O)/C(=C\c3cccn3-c3ccc(Cl)cc3)C(=N)N21	MPTP inh 96 (no result: 697 NFkB inh, Jurkat NFkB inh) | MPTP counter 61
Cn1cc(CN2CCN(c3ccccc3)CC2)c2ccccc21	MPTP inh 61 | MPTP counter inactive | MPTP abs DR inactive | MPTP counter DR inactive
Cc1c(Cl)cccc1NC(=S)NCCc1ccc(C(F)(F)F)cc1	MPTP inh 98.4 | MPTP counter 95.9
COc1cccc(-c2cc(C(=O)N3CCN(S(=O)(=O)c4ccc(Br)cc4)CC3)[nH]n2)c1	none
Cc1ccc(-c2cc(C(=O)Nc3ccc(S(=O)(=O)N4CC(C)OC(C)C4)cc3)[nH]n2)c(O)c1 (stereo unspecified)	MPTP inh 51 | MPTP counter 69
COC(=O)c1cc(NC(=O)c2cc(-c3ccc(C(F)(F)F)cc3)oc2C(F)(F)F)ccc1N1CCOCC1	MPTP inh 88 | MPTP counter 69
CCC(C)[C@H](NC(=O)NCc1ccc(F)cc1)C(=O)O (stereo partly specified)	none
CCN1/C(=C/c2cc[n+](C)cc2)C=Cc2cc(C)ccc21	MPTP inh 67 (no result: 697 NFkB inh, Jurkat NFkB inh) | MPTP counter 70
CS(=O)(=O)N1Cc2cc(C(=O)NCC3CCCCC3)nc(-c3cccc(-c4cccnc4)c3)c2[C@H]1CCO	none (no result: NR2E3 ag-2, 697 NFkB inh, Jurkat NFkB inh)
COc1ccc(NC(=O)C23CC4CC(C2)CC(c2ccc(C)cc2)(C4)C3)cc1	MPTP inh 60.0 | MPTP counter 20.7
Cc1ccc(C(=O)OCC(=O)NC2CCCCC2)cc1S(=O)(=O)N1CCCCC1	none
O=C(Cc1csc(NC(=O)Nc2ccc(Cl)cc2)n1)NC1CCCC1	MPTP inh 94 | MPTP counter 81
O=[N+]([O-])c1ccc(/C=N/Nc2ccc3ccccc3c2)o1	MPTP inh 79 | MPTP counter 32
Cc1ccc(CS(=O)(=O)Cc2ccc(C(=O)NCc3cccs3)o2)cc1	none
CCOC(=O)NC(=O)/C(C#N)=N\Nc1ccc(Cl)cc1	MPTP inh 90 | MPTP counter 95
CNC(=O)c1cnc(-c2ccccc2)nc1-c1ccccc1	none
O=C(NCc1cccnc1)c1ccc(COc2ccc(Cl)cc2)cc1	MPTP inh 66.5 | MPTP counter 62.8
O=C(CCN1CCN(CCO)CC1)Nc1ccccc1	none
COc1ccc(CCC(=O)OCC(=O)c2c(N)n(CC(C)C)c(=O)n(C)c2=O)cc1	none
Oc1ccc(/C=N/Nc2ccnc3cc(Cl)ccc23)c(O)c1	MPTP inh 58.4 | MPTP counter 59.3
Oc1ccc(Cl)cc1CNCc1ccc(Cl)cc1	none
COc1ccc(C(C#N)=C2C=C(Cl)C(=NO)C=C2Cl)cc1	none (no result: NR2E3 ag-2, 697 NFkB inh, Jurkat NFkB inh)
CCN1CCN(CCCNC(=O)CNC(=O)c2nn(-c3ccc(OC)cc3OC)c(=O)c3ccccc23)CC1	none
CC(CC(=O)Nc1ccc(C(N)=O)cc1)c1ccccc1 (stereo unspecified)	none
OC(c1ccc(-c2ccccc2)cc1)c1ncc(-c2ccc(C(F)(F)F)cc2)[nH]1 (stereo unspecified)	none (no result: NR2E3 ag-2, 697 NFkB inh, Jurkat NFkB inh)
O=C(Nc1cccc(Cl)c1)Nc1nnc(CC2=CCCCC2)s1	MPTP inh 88.6 | MPTP counter 43.6
COc1ccc(CCN(C)C(=O)c2cc(-c3ccccc3)nc3ccccc23)cc1OC	none (no result: NR2E3 ag-2)
O=C(Nc1ccc2c(c1)OCO2)c1cccs1	none
CCc1cc2cc(C)cc(C)c2nc1SCC(=O)N1CCN(C(=O)c2ccco2)CC1	MPTP inh 64 | MPTP counter 30
O=[N+]([O-])c1cc(/C=N/N/C(=N/c2ccccn2)c2ccccn2)ccc1O	MPTP inh 78 | MPTP counter inactive
O=C(NC(=S)Nc1ccc(CN2CCCCC2)cc1)c1cccc(OCc2ccccc2)c1	MPTP inh 84 | MPTP counter inactive | MPTP abs DR inactive | MPTP counter DR inactive
CCOc1ccc(NC(=S)N(CCCN2CCCC2)Cc2cccn2Cc2ccc(Cl)cc2)cc1	none
O=C(NC(Nc1ncc(S(=O)(=O)c2ccc([N+](=O)[O-])cc2)s1)(C(F)(F)F)C(F)(F)F)c1ccc(Cl)cc1	MPTP inh 100 | MPTP counter 87
O=C(CNC(=O)c1ccccc1F)OCC(=O)c1ccc(Cl)s1	none
CCN(CC)c1ccc(NC(=O)c2cc(Cl)ccc2OC)cc1	MPTP inh 98.9 | MPTP counter inactive | MPTP abs DR 13.5 | MPTP counter DR inactive
O=C(Nc1ccccc1)N(CCCN1CCOCC1)Cc1ccccc1F	none
O=C1CC(c2ccccc2)(c2ccccc2)c2ccccc21	none (no result: NR2E3 ag-2, 697 NFkB inh, Jurkat NFkB inh)
Cn1c(/C(C#N)=C(\O)c2cccc(F)c2)nc2ccccc21	none
CCCCCc1ccc(-c2cn(Cc3ccc(C(=O)c4ccccc4)cc3)nn2)cc1	none
CC1CCN(CCCNC(=O)Cn2ncc3c([nH]c4ccccc43)c2=O)CC1	none
COc1ccc(/C=N/NC(=O)c2cc(Br)ccc2O)cc1Cn1cc(Cl)cn1	MPTP inh 67.6 | MPTP counter 53.5
Cc1ccc(CN2CC(C(=O)NCC(=O)Nc3c(C)cccc3C)CC2=O)cc1 (stereo unspecified)	none
O=C(NCc1ccccc1)C(c1ccc(F)cc1)N(C(=O)c1csnn1)C1CCCC1 (stereo unspecified)	none
COc1cc(NC(=O)Nc2cccc([N+](=O)[O-])c2)cc(OC)c1	MPTP inh 98.0 | MPTP counter 88.6
